# Data: ChEMBL document CHEMBL1153988 (J Med Chem, 2009)
# Key:
# Mus musculus [1] = assay: Anticonvulsant activity in ip dosed CF1 albino mouse assessed as protection against scMet-induced seizures; assay type: functional
# Method in brief: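 Adult male CF no. 1 albino mice (18-25 g) dosed ip with compound suspended in 0.5% methylcellulose (0.01 mL/g body weight). Seizures were induced by subcutaneous pentylenetetrazol, given as a 0.85% solution in 0.9% saline. ED50 was found by varying the dose to give 3-4 points between 0% and 100% protection, then probit analysis with 95% confidence intervals.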
# Mus musculus [2] = assay: Neurotoxicity in ip dosed CF1 albino mouse assessed as minimal motor impairment; assay type: toxicity, organism-based; conditions: mouse, in vivo
# Method in brief: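 Mice: male CF no. 1 albino (18-25 g), ip dosing in 0.5% methylcellulose. Minimal motor impairment was scored, with doses varied to give four points between no impairment and all animals impaired.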
# Mus musculus [3] = assay: Anticonvulsant activity in ip dosed CF1 albino mouse assessed as protection against maximal electroshock-induced seizures; assay type: functional
# Method in brief: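 Male CF no. 1 albino mice (18-25 g) were dosed ip in 0.5% methylcellulose and tested by maximal electroshock. Doses were varied to give 3-4 points between 0% and 100% protection. ED50 with 95% confidence interval came from probit analysis.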
# Rattus norvegicus [4] = species on record: Rattus norvegicus; assay: Protective index, ratio of TD50 for albino Sprague-Dawley rat to ED50 for maximal electroshock-induced albino Sprague-Dawley rat seizure model; assay type: functional
# Method in brief: (§1)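 Protective index is the rat TD50 (minimal motor impairment) divided by the ED50 in the MES or sc pentylenetetrazol test. Male Sprague-Dawley rats were dosed orally in 0.5% methylcellulose, and both values came from probit analysis.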
# Mus musculus [5] = species on record: Mus musculus; assay: Protective index, ratio of TD50 for CF1 albino mouse to ED50 for maximal electroshock-induced CF1 albino seizure mouse model; assay type: functional
# Method in brief: (§2)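 Ratio of TD50 to ED50 (MES or scMet) in male CF no. 1 mice (18-25 g) given ip doses in 0.5% methylcellulose. TD50 comes from minimal motor impairment: the dose was varied until four points lay between no impairment and all animals impaired. Both TD50 and ED50 were derived by probit analysis with 95% confidence intervals.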
# Mus musculus [6] = species on record: Mus musculus; assay: Protective index, ratio of TD50 for CF1 albino mouse to ED50 for 44 mA-current-induced CF1 albino mouse seizure model; assay type: functional
# Method in brief: (§3)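 Protective index is the mouse TD50 (minimal motor impairment) divided by the 6 Hz test ED50 at 32 or 44 mA. Male CF no. 1 mice were dosed ip in 0.5% methylcellulose, and values came from probit analysis.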
# Mus musculus [7] = assay: Anticonvulsant activity in ip dosed CF1 albino mouse assessed as protection against 44 mA-current-induced seizure by 6Hz psychomotor seizure test; assay type: functional
# Method in brief: (§4)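 In the 6 Hz psychomotor seizure test, male CF no. 1 albino mice (18-25 g) received the compound ip in 0.5% methylcellulose. Stimulation was at 32 or 44 mA. Doses were varied to give 3-4 points between 0% and 100% protection, and ED50 with 95% confidence interval came from probit analysis.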
# Mus musculus [8] = assay: Anticonvulsant activity in ip dosed CF1 albino mouse assessed as protection against 32 mA current-induced seizure by 6Hz psychomotor seizure test; assay type: functional; method in brief: as §4
# Rattus norvegicus [9] = assay: Anticonvulsant activity in po dosed albino Sprague-Dawley rat assessed as protection against scMet-induced seizures; assay type: functional
# Method in brief: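 Male Sprague-Dawley albino rats (100-150 g) were dosed orally in 0.5% methylcellulose and tested by MES or by sc pentylenetetrazol (2.82% in 0.9% saline). Doses were varied to give 3-4 points between 0% and 100% protection. ED50 and 95% confidence intervals came from probit analysis.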
# Rattus norvegicus [10] = assay: Anticonvulsant activity in po dosed albino Sprague-Dawley rat assessed as protection against maximal electroshock-induced seizures; assay type: functional
# [11] = Neurotoxicity in po dosed albino Sprague-Dawley rat assessed as minimal motor impairment; assay type: toxicity, organism-based; conditions: in vivo
# Method in brief: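 Rats: male Sprague-Dawley (100-150 g), oral dosing in 0.5% methylcellulose. Doses were varied to give four points between no minimal motor impairment and all animals impaired. TD50 and 95% confidence intervals came from probit analysis.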
# Rattus norvegicus [12] = species on record: Rattus norvegicus; assay: Protective index, ratio of TD50 for albino Sprague-Dawley rat to ED50 for scMet-induced albino Sprague-Dawley rat seizure model; assay type: functional; method in brief: as §1
# Mus musculus [13] = species on record: Mus musculus; assay: Protective index, ratio of TD50 for CF1 albino mouse to ED50 for scMet-induced CF1 albino seizure mouse model; assay type: functional; method in brief: as §2
# Mus musculus [14] = species on record: Mus musculus; assay: Protective index, ratio of TD50 for CF1 albino mouse to ED50 for 32 mA current-induced CF1 albino mouse seizure model; assay type: functional; method in brief: as §3
# Mus musculus [15] = assay: Anticonvulsant activity in CF1 albino mouse assessed as protection against maximal electroshock-induced seizures at 450 mg/kg, ip after 0.5 hrs; assay type: functional, organism-based; design: dose 450 mg/kg
# Method in brief: (§5)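 Adult male CF no. 1 albino mice (18-25 g). Test compound suspended in 0.5% methylcellulose and given intraperitoneally at 0.01 mL/g body weight. Maximal electroshock challenge at the stated time. Read-out is the number of animals protected over the number tested; neurotoxicity is scored in parallel.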
# Mus musculus [16] = assay: Neurotoxicity in CF1 albino mouse at 50 mg/kg, ip after 4 hrs; assay type: toxicity, organism-based; design: dose 50 mg/kg, route intraperitoneal; conditions: in vivo
# Method in brief: (§6)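 Male CF no. 1 albino mice (18-25 g) received a single ip dose as a suspension in 0.5% methylcellulose. The read-out was the number of animals showing neurotoxicity (minimal motor impairment) over the number tested.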
# Mus musculus [17] = assay: Anticonvulsant activity in CF1 albino mouse assessed as protection against maximal electroshock-induced seizures at 50 mg/kg, ip after 0.5 hrs; assay type: functional, organism-based; design: dose 50 mg/kg; method in brief: as §5
# Mus musculus [18] = assay: Anticonvulsant activity in CF1 albino mouse assessed as protection against maximal electroshock-induced seizures at 150 mg/kg, ip after 0.5 hrs; assay type: functional, organism-based; design: dose 150 mg/kg; method in brief: as §5
# Mus musculus [19] = assay: Anticonvulsant activity in CF1 albino mouse assessed as protection against scMet-induced seizures at 150 mg/kg, ip after 0.5 hrs; assay type: functional, organism-based; design: dose 150 mg/kg
# Method in brief: (§7)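 Adult male CF no. 1 albino mice (18-25 g) dosed intraperitoneally with compound suspended in 0.5% methylcellulose (0.01 mL/g). Convulsant challenge given subcutaneously as a 0.85% pentylenetetrazol solution in 0.9% saline. Read-out is animals protected over animals tested, with neurotoxicity scored in parallel.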
# Mus musculus [20] = assay: Anticonvulsant activity in CF1 albino mouse assessed as protection against scMet-induced seizures at 450 mg/kg, ip after 4 hrs; assay type: functional, organism-based; design: dose 450 mg/kg; method in brief: as §7
# Mus musculus [21] = assay: Anticonvulsant activity in CF1 albino mouse assessed as protection against maximal electroshock-induced seizures at 50 mg/kg, ip after 4 hrs; assay type: functional, organism-based; design: dose 50 mg/kg; method in brief: as §5
# Mus musculus [22] = assay: Anticonvulsant activity in CF1 albino mouse assessed as protection against scMet-induced seizures at 50 mg/kg, ip after 0.5 hrs; assay type: functional, organism-based; design: dose 50 mg/kg; method in brief: as §7
# Mus musculus [23] = assay: Neurotoxicity in CF1 albino mouse at 150 mg/kg, ip after 4 hrs; assay type: toxicity, organism-based; design: dose 150 mg/kg, route intraperitoneal; conditions: in vivo; method in brief: as §6
# Mus musculus [24] = assay: Anticonvulsant activity in CF1 albino mouse assessed as protection against scMet-induced seizures at 450 mg/kg, ip after 0.5 hrs; assay type: functional, organism-based; design: dose 450 mg/kg; method in brief: as §7
# Mus musculus [25] = assay: Anticonvulsant activity in CF1 albino mouse assessed as protection against maximal electroshock-induced seizures at 150 mg/kg, ip after 4 hrs; assay type: functional, organism-based; design: dose 150 mg/kg; method in brief: as §5
# Mus musculus [26] = assay: Anticonvulsant activity in CF1 albino mouse assessed as protection against maximal electroshock-induced seizures at 450 mg/kg, ip after 4 hrs; assay type: functional, organism-based; design: dose 450 mg/kg; method in brief: as §5
# Mus musculus [27] = assay: Anticonvulsant activity in CF1 albino mouse assessed as protection against scMet-induced seizures at 150 mg/kg, ip after 4 hrs; assay type: functional, organism-based; design: dose 150 mg/kg; method in brief: as §7
# Mus musculus [28] = assay: Anticonvulsant activity in CF1 albino mouse assessed as protection against scMet-induced seizures at 50 mg/kg, ip after 4 hrs; assay type: functional, organism-based; design: dose 50 mg/kg; method in brief: as §7
# Mus musculus [29] = assay: Neurotoxicity in CF1 albino mouse at 450 mg/kg, ip after 0.5 hrs; assay type: toxicity, organism-based; design: dose 450 mg/kg, route intraperitoneal; conditions: in vivo; method in brief: as §6
smiles,measurement,setting,value
CCCC(CCC)C(N)=O [VALPROMIDE],ED50,Mus musculus [1],55 mg/kg
same,ED50,Mus musculus [2],81 mg/kg
same,ED50,Mus musculus [3],56 mg/kg
same,PI,Rattus norvegicus [4],2.7
same,PI,Mus musculus [5],1.4
same,PI,Mus musculus [6],1.2
same,ED50,Mus musculus [7],66 mg/kg
same,ED50,Mus musculus [8],57 mg/kg
same,ED50,Rattus norvegicus [9],59 mg/kg
same,ED50,Rattus norvegicus [10],32 mg/kg
same,TD50,[11],87 mg/kg
same,PI,Rattus norvegicus [12],1.5
same,PI,Mus musculus [13],1.5
same,PI,Mus musculus [14],1.4
CC1(C)C(C)(C)C1(Br)C(N)=O,Activity,Mus musculus [15],Non-toxic
same,Activity,Mus musculus [16],Non-toxic
same,Activity,Mus musculus [17],Non-toxic
same,Activity,Mus musculus [18],Non-toxic
same,Activity,Mus musculus [19],Non-toxic
same,Activity,Mus musculus [20],Non-toxic
same,Activity,Mus musculus [21],Non-toxic
same,Activity,Mus musculus [22],Non-toxic
same,Activity,Mus musculus [23],Non-toxic
same,Activity,Mus musculus [24],Non-toxic
same,Activity,Mus musculus [25],Non-toxic
same,Activity,Mus musculus [26],Non-toxic
same,Activity,Mus musculus [27],Non-toxic
same,Activity,Mus musculus [28],Non-toxic
same,Activity,Mus musculus [29],Toxic
CC1(C)C(C(N)=O)C1(C)C,ED50,Mus musculus [2],99 mg/kg
same,ED50,Mus musculus [7],> 200 mg/kg
same,ED50,Mus musculus [8],72 mg/kg
same,PI,Mus musculus [14],1.4
